The values that follow come from ChEMBL document CHEMBL2086221, “Armeniaspiroles, a new class of antibacterials: Antibacterial activities and total synthesis of 5-chloro-Armeniaspirole A” (Bioorg Med Chem Lett, 2012).

Structures are written as SMILES. Converted amounts (≈) assume the structure as drawn. The source made the active and inactive calls. The calls are words filed in the database; no cut-off is given here.

In data set [1] the test system is Streptococcus pneumoniae. Briefly: Antibacterial activity against penicillin-resistant Streptococcus pneumoniae DSM 11865. It counts as functional.
Data set [2] deals with Staphylococcus aureus. Briefly: Antibacterial activity against methicillin-resistant Staphylococcus aureus ATCC 33592. The data set is classed as functional.
The test system of data set [3] is Enterococcus faecium. Description: Antibacterial activity against vancomycin-resistant Enterococcus faecium DSM 17050. The data set is classed as functional.
The subject of data set [4] is Escherichia coli. Briefly: Antibacterial activity against Escherichia coli ATCC 35218 expressing LacR. The data set is classed as functional.
Data set [5] deals with Pseudomonas aeruginosa. Briefly: Antibacterial activity against Pseudomonas aeruginosa ATCC 27853. It counts as functional.
Data set [6] is described as follows: Solubility of the compound in PBS buffer at pH 7.4. It counts as physicochemical.
Data set [7] can be described thus: Chemical stability of the compound in PBS buffer up to 24 hrs at pH 7.4. The data set is classed as physicochemical. To be noted: pH 7.4, 24 h.
For data set [8], the system named is Staphylococcus aureus. Briefly: Antibacterial activity against methicillin-resistant Staphylococcus aureus ATCC 33592 at >1 ug/mL after 48 hrs. The data set is classed as functional, organism-based.
The subject of data set [9] is Streptococcus pneumoniae. Description: Antibacterial activity against penicillin-resistant Streptococcus pneumoniae DSM 11865 at >1 ug/mL after 48 hrs. It counts as functional, organism-based.
Data set [10] relates to Enterococcus faecium. Briefly: Antibacterial activity against vancomycin-resistant Enterococcus faecium DSM 17050 at >1 ug/mL after 48 hrs. It counts as functional, organism-based.
The test system of data set [11] is Escherichia coli. Briefly: Antibacterial activity against Escherichia coli ATCC 35218 expressing LacR at >1 ug/mL after 48 hrs. It counts as functional, organism-based.
Data set [12] concerns Pseudomonas aeruginosa. Briefly: Antibacterial activity against Pseudomonas aeruginosa ATCC 27853 at >1 ug/mL after 48 hrs. The data set is classed as functional, organism-based.
The test system of data set [13] is Staphylococcus aureus. Description: Bacteriostatic activity against methicillin-resistant Staphylococcus aureus ATCC 33592 by time kill study in presence of fetal calf serum. It counts as functional, organism-based.
Data set [14] deals with Streptococcus pneumoniae. Briefly: Bacteriostatic activity against penicillin-resistant Streptococcus pneumoniae DSM 11865 by time kill study in presence of fetal calf serum. It counts as functional, organism-based.
The test system of data set [15] is Enterococcus faecium. Briefly: Bacteriostatic activity against vancomycin-resistant Enterococcus faecium DSM 17050 by time kill study in presence of fetal calf serum. It counts as functional, organism-based.
Data set [16] relates to Escherichia coli. Briefly: Bacteriostatic activity against Escherichia coli ATCC 35218 expressing LacR by time kill study in presence of fetal calf serum. It counts as functional, organism-based.
For data set [17], the system named is Pseudomonas aeruginosa. Description: Bacteriostatic activity against Pseudomonas aeruginosa ATCC 27853 by time kill study in presence of fetal calf serum. It counts as functional, organism-based.
Data set [18] deals with Staphylococcus aureus. Briefly: Antibacterial activity against methicillin-resistant Staphylococcus aureus ATCC 33592 infected in mouse assessed as host survival at 40 mg/kg/day, sc relative to control. It counts as functional. To be noted: ATCC 33592, sc, route subcutaneous. In outline: (§1)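 Mice with MRSA ATCC33592 septicemia were dosed sc at 20, 40 or 80 mg/kg/d in 5% ethanol/5% Solutol/Tris-NaCl buffer pH 9. Survival was scored in six animals per group, and log reduction of blood bacteremia in five animals per group. Results are given as mean ± sem against the vehicle-treated group (P < 0.05 or P < 0.001).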

For data set [19], the system named is Staphylococcus aureus. Description: Antibacterial activity against methicillin-resistant Staphylococcus aureus ATCC 33592 infected in mouse assessed as host survival at 20 mg/kg/day, iv relative to control. The data set is classed as functional.
The subject of data set [20] is Staphylococcus aureus. Briefly: Antibacterial activity against methicillin-resistant Staphylococcus aureus ATCC 33592 infected in mouse assessed as log reduction in bacteremia at 40 mg/kg/day, sc relative to control. The data set is classed as functional. To be noted: route subcutaneous. In outline:
as §1

In data set [21] the test system is Staphylococcus aureus. Briefly: Antibacterial activity against methicillin-resistant Staphylococcus aureus ATCC 33592 infected in mouse assessed as log reduction in bacteremia at 20 mg/kg/day, iv relative to control. It counts as functional.
The subject of data set [22] is Enterococcus faecium. Description: Bacteriostatic activity against vancomycin-resistant Enterococcus faecium DSM 17050 by time kill study. It counts as functional, organism-based.
For data set [23], the system named is Escherichia coli. Description: Bacteriostatic activity against Escherichia coli ATCC 35218 expressing LacR by time kill study. The data set is classed as functional, organism-based.
Data set [24] concerns Pseudomonas aeruginosa. Description: Bacteriostatic activity against Pseudomonas aeruginosa ATCC 27853 by time kill study. The data set is classed as functional, organism-based.
The mark [25] stands for this setting: Staphylococcus aureus, ATCC 33592.
Setting [26] is: Enterococcus faecium, DSM 17050.
Setting [27] is: Streptococcus pneumoniae, DSM 11865.

Consider `CCCCCCc1c(O)c(Cl)cc2c1O[C@]1(C2=O)C(Cl)=C(Cl)C(=O)N1C` (stereo in doubt; form 1) [listing 1 of 2 here], for which the IC80 in the data set with Streptococcus pneumoniae [1] is 1.7 µM; in the data set with Staphylococcus aureus [2] (setting [25]), 5.1 µM; with Enterococcus faecium [3] (setting [26]), 8.5 µM; with Escherichia coli [4], above 30 µM; with Pseudomonas aeruginosa [5], above 30 µM.
In turn, `CC[C@H](C)CCCc1c(O)ccc2c1O[C@]1(C2=O)C(Cl)=C(Cl)C(=O)N1C` [ARMENIASPIROLE C] had a solubility in data set [6] of 5 µg/mL (≈ 12.6 µM). Also, in data set [7], the Stability entry is given as “Stable”. Also, the result in the data set with Staphylococcus aureus [8], in the data set with Streptococcus pneumoniae [9], in the data set on Enterococcus faecium [10], in the data set with Escherichia coli [11] and with Pseudomonas aeruginosa [12] was Active. The result in the data set with Staphylococcus aureus [13], in the data set with Streptococcus pneumoniae [14], with Enterococcus faecium [15], with Escherichia coli [16] and in the data set on Pseudomonas aeruginosa [17] was inactive.
On to `CC(C)CCCc1c(O)ccc2c1O[C@]1(C2=O)C(Cl)=C(Cl)C(=O)N1C` [ARMENIASPIROLE B], for which the concentration in solution in [6] (solubility) came to 10 µg/mL (≈ 26 µM). Moreover, the Stability result in data set [7] is given as “Stable”. In addition, the outcome in the data set on Staphylococcus aureus [8], in the data set on Streptococcus pneumoniae [9], with Enterococcus faecium [10], in the data set on Escherichia coli [11] and with Pseudomonas aeruginosa [12] was Active. Also, the outcome in the data set with Staphylococcus aureus [13], in the data set with Streptococcus pneumoniae [14], in the data set with Enterococcus faecium [15], with Escherichia coli [16] and with Pseudomonas aeruginosa [17] was inactive.
On to `CN[C@H](CC(C)C)C(=O)N[C@H]1C(=O)N[C@@H](CC(N)=O)C(=O)N[C@H]2C(=O)N[C@H]3C(=O)N[C@H](C(=O)N[C@H](C(=O)O)c4cc(O)cc(O)c4-c4cc3ccc4O)[C@H](O)c3ccc(c(Cl)c3)Oc3cc2cc(c3O[C@@H]2O[C@H](CO)[C@@H](O)[C@H](O)[C@H]2O[C@H]2C[C@](C)(N)[C@H](O)[C@H](C)O2)Oc2ccc(cc2Cl)[C@H]1O` [VANCOMYCIN], for which the IC80 with Streptococcus pneumoniae [1] (setting [27]) is 0.2 µM; in the data set with Staphylococcus aureus [2] (setting [25]), 0.4 µM; in the data set on Enterococcus faecium [3] (setting [26]), above 30 µM. For the same molecule, the survival at 40 mg/kg/day in the data set on Staphylococcus aureus [18] came out at 100%. Also, the survival at 20 mg/kg/day with Staphylococcus aureus [19] worked out at 100%. Also, the FC was found to be 4 in the data set with Staphylococcus aureus [20] and 4.2 in the data set on Staphylococcus aureus [21].
For `CCCCCCc1c(O)c(Cl)cc2c1O[C@]1(C2=O)C(Cl)=C(Cl)C(=O)N1C` (stereo in doubt; form 2) [listing 1 of 2 here], the IC80 worked out at 0.4 µM in the data set on Streptococcus pneumoniae [1], 3.7 µM in the data set with Staphylococcus aureus [2] and 8.2 µM in the data set with Enterococcus faecium [3].
Consider `CCCCCCc1c(O)c(Cl)cc2c1O[C@]1(C2=O)C(Cl)=C(Cl)C(=O)N1C` (stereo in doubt; form 2) [listing 2 of 2 here], for which the Activity result in the data set on Enterococcus faecium [22], in the data set on Escherichia coli [23] and in the data set on Pseudomonas aeruginosa [24] was “Dose-dependent effect” in each case. The result with Staphylococcus aureus [8], in the data set with Streptococcus pneumoniae [9], with Enterococcus faecium [10], in the data set with Escherichia coli [11] and with Pseudomonas aeruginosa [12] was Active. Also, the result with Staphylococcus aureus [13], in the data set with Streptococcus pneumoniae [14], in the data set on Enterococcus faecium [15], in the data set on Escherichia coli [16] and in the data set with Pseudomonas aeruginosa [17] was inactive.
As for `CCCCCCc1c(O)c(Cl)cc2c1O[C@@]1(C2=O)C(Cl)=C(Cl)C(=O)N1C`, the IC80 is 0.5 µM in the data set on Streptococcus pneumoniae [1] (setting [27]); 1.4 µM with Staphylococcus aureus [2] (setting [25]); 6.7 µM in the data set with Enterococcus faecium [3] (setting [26]); above 30 µM in the data set with Escherichia coli [4]; above 30 µM in the data set on Pseudomonas aeruginosa [5]. For the same molecule, the result in the data set on Staphylococcus aureus [8], in the data set on Streptococcus pneumoniae [9], with Enterococcus faecium [10], in the data set on Escherichia coli [11] and in the data set with Pseudomonas aeruginosa [12] was Active. The outcome with Staphylococcus aureus [13], in the data set on Streptococcus pneumoniae [14], in the data set with Enterococcus faecium [15], in the data set on Escherichia coli [16] and with Pseudomonas aeruginosa [17] was inactive.
For `CCCCCCc1c(O)c(Cl)cc2c1O[C@]1(C2=O)C(Cl)=C(Cl)C(=O)N1C` (stereo in doubt; form 1) [listing 2 of 2 here], the Activity entry in the data set on Escherichia coli [23] and in the data set on Pseudomonas aeruginosa [24] was “Dose-dependent effect” in each case. Besides, the result in the data set with Staphylococcus aureus [8], in the data set on Streptococcus pneumoniae [9], in the data set on Enterococcus faecium [10], in the data set on Escherichia coli [11] and in the data set with Pseudomonas aeruginosa [12] was Active. For the same molecule, the result in the data set on Staphylococcus aureus [13], in the data set with Streptococcus pneumoniae [14], in the data set with Enterococcus faecium [15], in the data set with Escherichia coli [16] and in the data set on Pseudomonas aeruginosa [17] was inactive.
Regarding `CCCCCCc1c(O)c(Cl)cc2c1OC1(C2=O)C(Cl)=C(Cl)C(=O)N1C` (racemic), the IC80 in the data set on Streptococcus pneumoniae [1] (setting [27]) is 1.3 µM; with Staphylococcus aureus [2] (setting [25]), 3.1 µM; in the data set on Enterococcus faecium [3] (setting [26]), 5.2 µM; in the data set with Escherichia coli [4], above 30 µM; with Pseudomonas aeruginosa [5], above 30 µM. The result in the data set on Staphylococcus aureus [8], in the data set on Streptococcus pneumoniae [9], with Enterococcus faecium [10], with Escherichia coli [11] and with Pseudomonas aeruginosa [12] was Active. The result with Staphylococcus aureus [13], in the data set with Streptococcus pneumoniae [14], in the data set on Enterococcus faecium [15], in the data set on Escherichia coli [16] and with Pseudomonas aeruginosa [17] was inactive.
